Data from ChEMBL document CHEMBL1139245, “Synthesis and antiinflammatory activity of some new 1,3,5-trisubstituted pyrazolines bearing benzene sulfonamide” (Bioorg Med Chem Lett, 2009).

Experiments:
[1] = tested on: Rattus norvegicus; assay: Antiinflammatory activity in carrageenan-induced Wistar rat paw edema model assessed as increase in paw volume at 20 mg/kg, po measured 3 hrs after carrageenan challenge relative to control; format: functional
Method in brief: (§1)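 Wistar rats of either sex (150–175 g), fasted 16 h overnight, groups of six; compound dosed orally at 20 mg/kg bw. 30 min later 0.1 ml of 1% carrageenan in normal saline injected into subplantar aponeurosis of left hind paw. Paw volume read by plethysmometer at 0, 3 and 5 h; increase in volume (ml, SEM) and % inhibition versus control.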

[2] = tested on: Rattus norvegicus; assay: Antiinflammatory activity in carrageenan-induced Wistar rat paw edema model assessed as increase in paw volume at 20 mg/kg, po measured 5 hrs after carrageenan challenge relative to control; format: functional; method in brief: as §1
[3] = molecular target: Prostaglandin G/H synthase 2 (Ovis aries) (UniProt P79208); assay: Inhibition of recombinant COX2 at 0.05 uM
Sequence of Prostaglandin G/H synthase 2 (Ovis aries) (P79208 whole entry, looked up): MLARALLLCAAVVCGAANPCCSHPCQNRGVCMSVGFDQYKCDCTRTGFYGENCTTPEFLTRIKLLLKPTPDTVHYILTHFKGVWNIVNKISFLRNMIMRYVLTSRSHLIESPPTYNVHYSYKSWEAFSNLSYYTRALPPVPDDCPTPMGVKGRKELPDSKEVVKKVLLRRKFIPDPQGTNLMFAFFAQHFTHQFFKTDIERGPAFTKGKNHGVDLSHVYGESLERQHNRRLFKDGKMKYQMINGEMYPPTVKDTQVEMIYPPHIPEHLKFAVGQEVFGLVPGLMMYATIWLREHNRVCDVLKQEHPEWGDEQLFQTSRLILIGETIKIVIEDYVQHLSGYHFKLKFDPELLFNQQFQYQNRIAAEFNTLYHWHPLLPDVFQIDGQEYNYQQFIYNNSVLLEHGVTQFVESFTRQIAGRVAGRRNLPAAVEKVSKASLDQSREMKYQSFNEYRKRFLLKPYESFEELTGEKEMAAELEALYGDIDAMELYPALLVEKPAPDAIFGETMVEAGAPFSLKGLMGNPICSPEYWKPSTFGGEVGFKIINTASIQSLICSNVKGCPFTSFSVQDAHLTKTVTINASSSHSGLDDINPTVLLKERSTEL

[4] = tested on: Rattus norvegicus; assay: Gastrointestinal toxicity in Wistar rat assessed as induction of gastric ulceration at 60 mg/kg, po; format: organism-based, Stomach; design: dose 60 mg/kg, route oral; settings: in vivo
Method in brief: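 Acute gastric ulcerogenicity in Wistar rats given 60 mg/kg bw orally. Animals sacrificed under deep ether anesthesia 6 h after treatment. Stomachs removed and opened along the greater curvature, then examined for lesions or bleeding.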

[5] = molecular target: Prostaglandin G/H synthase 1 (Ovis aries) (UniProt P05979); assay: Inhibition of recombinant COX1 at 0.05 uM
Sequence of Prostaglandin G/H synthase 1 (Ovis aries) (P05979 whole entry, looked up): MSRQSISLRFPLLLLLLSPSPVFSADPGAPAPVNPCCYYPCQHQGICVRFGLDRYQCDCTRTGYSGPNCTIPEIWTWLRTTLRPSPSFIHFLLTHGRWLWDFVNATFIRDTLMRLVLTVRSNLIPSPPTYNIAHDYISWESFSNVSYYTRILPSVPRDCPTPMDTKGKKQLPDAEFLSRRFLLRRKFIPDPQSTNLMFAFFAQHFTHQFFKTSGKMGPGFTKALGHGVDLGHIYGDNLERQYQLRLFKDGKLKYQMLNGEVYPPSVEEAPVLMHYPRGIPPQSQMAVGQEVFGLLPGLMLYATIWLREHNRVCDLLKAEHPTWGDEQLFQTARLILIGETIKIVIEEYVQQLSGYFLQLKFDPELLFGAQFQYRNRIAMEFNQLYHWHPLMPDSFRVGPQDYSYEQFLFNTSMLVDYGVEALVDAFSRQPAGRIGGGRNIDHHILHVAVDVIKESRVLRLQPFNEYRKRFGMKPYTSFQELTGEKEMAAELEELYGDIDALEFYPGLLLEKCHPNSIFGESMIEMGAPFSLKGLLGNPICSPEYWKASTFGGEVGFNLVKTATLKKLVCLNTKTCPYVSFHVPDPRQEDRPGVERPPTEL

| SMILES | Activity [1] [%] | Activity [2] [%] | inhibition [3] [%] | Activity [4] | inhibition [5] [%] |
| --- | --- | --- | --- | --- | --- |
| COc1ccc(C2=NN(c3ccc(S(N)(=O)=O)cc3)C(c3ccc(Cl)cc3)C2)c(O)c1 (stereo unspecified) | 28.6 | 46.3 |  |  |  |
| COc1ccc(C2=NN(c3ccc(S(N)(=O)=O)cc3)C(c3cc(OC)c(OC)c(OC)c3)C2)c(OC)c1 (stereo unspecified) | 83.3 | 76.6 | 38.6 | Non-toxic | 30 |
| COc1ccc(C2CC(c3ccccc3O)=NN2c2ccc(S(N)(=O)=O)cc2)cc1 (stereo unspecified) | 50 | 41.3 |  |  |  |
| COc1ccc(C2=NN(c3ccc(S(N)(=O)=O)cc3)C(c3cccc(O)c3)C2)c(O)c1 (stereo unspecified) | 33.3 | 8.3 |  |  |  |
| Cc1ccc(-c2cc(C(F)(F)F)nn2-c2ccc(S(N)(=O)=O)cc2)cc1 [CELECOXIB] |  | 40 |  |  |  |
| COc1ccc(C2CC(c3ccc(OC)cc3O)=NN2c2ccc(S(N)(=O)=O)cc2)cc1 (stereo unspecified) | 27 | 37.3 |  |  |  |
| COc1ccc(C2=NN(c3ccc(S(N)(=O)=O)cc3)C(c3cccc([N+](=O)[O-])c3)C2)c(OC)c1 (stereo unspecified) | 68.8 | 57.6 | 42.9 | Non-toxic | 58.8 |
| COc1ccc(C2CC(c3c(O)ccc4c(C)cc(=O)oc34)=NN2c2ccc(S(N)(=O)=O)cc2)cc1 (stereo unspecified) | 20 | 10.6 |  |  |  |
| Cc1cc(=O)oc2c(C3=NN(c4ccc(S(N)(=O)=O)cc4)C(c4cccc(O)c4)C3)c(O)ccc12 (stereo unspecified) | 20 | 30.6 |  |  |  |
| COc1ccc(C2=NN(c3ccc(S(N)(=O)=O)cc3)C(c3ccccc3)C2)c(OC)c1 (stereo unspecified) | 70 | 66.5 | 85.7 | Non-toxic | 73.2 |
| COc1ccc(C2CC(c3ccc(OC)cc3OC)=NN2c2ccc(S(N)(=O)=O)cc2)cc1 (stereo unspecified) | 49.3 | 10.6 |  |  |  |
| COc1ccc(C2=NN(c3ccc(S(N)(=O)=O)cc3)C(c3ccccc3Cl)C2)c(O)c1 (stereo unspecified) | 60 | 35.3 |  |  |  |
| COc1ccc(C2=NN(c3ccc(S(N)(=O)=O)cc3)C(c3cccc(O)c3)C2)c(OC)c1 (stereo unspecified) | 26.6 | 5.3 |  |  |  |
| COc1ccc(C2=NN(c3ccc(S(N)(=O)=O)cc3)C(c3ccccc3Cl)C2)c(OC)c1 (stereo unspecified) | 26.3 | 46.3 |  |  |  |
| COc1ccc(C2=NN(c3ccc(S(N)(=O)=O)cc3)C(c3ccc(OC)c(OC)c3)C2)c(O)c1 (stereo unspecified) | 9 | 13 |  |  |  |
| COc1ccc(C2=NN(c3ccc(S(N)(=O)=O)cc3)C(c3cc(OC)c(OC)c(OC)c3)C2)c(O)c1 (stereo unspecified) | 0 | 0 |  |  |  |
| COc1ccc(C2=NN(c3ccc(S(N)(=O)=O)cc3)C(c3ccccc3)C2)c(O)c1 (stereo unspecified) | 0 | 0 |  |  |  |
| COc1ccc(C2=NN(c3ccc(S(N)(=O)=O)cc3)C(c3ccc(Cl)cc3)C2)c(OC)c1 (stereo unspecified) | 25 | 6.6 |  |  |  |
| COc1ccc(C2CC(c3ccccc3O)=NN2c2ccc(S(N)(=O)=O)cc2)cc1OC (stereo unspecified) | 52 | 10.6 |  |  |  |
| COc1ccc(C2=NN(c3ccc(S(N)(=O)=O)cc3)C(c3ccc(N(C)C)cc3)C2)c(OC)c1 (stereo unspecified) | 79.6 | 79.6 | 50 | Non-toxic | 60.9 |
